Activity calls are given as the source filed them. The rule behind the calls is not given here.
tested on: not listed separately; assay: In vivo antagonist activity at dopamine receptor in pigeon assessed as inhibition of apomorphine-induced pecking behavior administered intramuscularly for 15 mins prior to apomorphine-challenge measured after 1 hr; assay type: functional; conditions: Columbidae, im
Summary of the method: (§1)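 Pigeons were pretreated im with compound 15 min before im apomorphine hydrochloride (1.6 μmol/kg), and pecking frequency was quantified. Five pigeons per dose, three antagonist doses spaced at 0.3 log intervals.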

Row | SMILES | ED50 [µmol/kg]
1 | Br.CN1CCC[C@@H]2c3ccc(O)cc3CC[C@@H]21 | 16.5
2 | COc1ccc2c(c1OC)CC[C@H]1[C@@H]2CCCN1C (relative stereo) | 1.7
3 | COc1ccc2c(c1OC)CC[C@H]1[C@H]2CCCN1C (relative stereo) | 15.1
4 | CN1CCC[C@@H]2c3ccccc3CC[C@@H]21 (relative stereo) | 2.7
5 | CN1CCC[C@H]2c3ccccc3CC[C@@H]21 (relative stereo) | 2.2
6 | Br.CN1CCC[C@@H]2c3cccc(O)c3CC[C@@H]21 (relative stereo) | 3.8
7 | Br.CN1CCC[C@H]2c3cccc(O)c3CC[C@@H]21 (relative stereo) | 2.2
8 | Br.CN1CCC[C@H]2c3ccc(O)cc3CC[C@@H]21 (relative stereo) | 9
9 | Br.CN1CCC[C@@H]2c3ccc(O)c(O)c3CC[C@@H]21 (relative stereo) | 8.3

tested on: Canis familiaris; assay: In vivo agonist activity at dopamine receptor in sc dosed mongrel dog assessed as induction of emesis after 1 hr relative to apomorphine; assay type: functional, Canis lupus familiaris; conditions: not given
Summary of the method: (§2)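 Mongrel dogs, five per dose, with doses spaced at 0.3 log intervals and given sc. Emetic episodes were counted for 1 h after dosing. Apomorphine hydrochloride served as reference standard.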

Row | SMILES | fold change (FC)
10 | Br.CN1CCC[C@H]2c3cccc(O)c3CC[C@@H]21 (relative stereo) | 0.03
11 | Br.CN1CCC[C@@H]2c3ccc(O)c(O)c3CC[C@@H]21 (relative stereo) | 0.02
12 | Br.CN1CCC[C@H]2c3ccc(O)c(O)c3CC[C@@H]21 (relative stereo) | 6.1

tested on: Canis familiaris; assay: Toxicity in sc dosed mongrel dog assessed as behavioral changes; assay type: organism-based, Canis lupus familiaris; conditions: in vivo

Row | SMILES | Activity
13 | Br.CN1CCC[C@@H]2c3ccc(O)cc3CC[C@@H]21 | Non-toxic
14 | COc1ccc2c(c1OC)CC[C@H]1[C@@H]2CCCN1C (relative stereo) | Non-toxic
15 | COc1ccc2c(c1OC)CC[C@H]1[C@H]2CCCN1C (relative stereo) | Non-toxic
16 | CN1CCC[C@@H]2c3ccccc3CC[C@@H]21 (relative stereo) | Non-toxic
17 | CN1CCC[C@H]2c3ccccc3CC[C@@H]21 (relative stereo) | Non-toxic
18 | Br.CN1CCC[C@@H]2c3cccc(O)c3CC[C@@H]21 (relative stereo) | Non-toxic
19 | Br.CN1CCC[C@H]2c3cccc(O)c3CC[C@@H]21 (relative stereo) | Non-toxic
20 | Br.CN1CCC[C@H]2c3ccc(O)cc3CC[C@@H]21 (relative stereo) | Non-toxic
21 | CN1CCc2cccc3c2[C@H]1Cc1ccc(O)c(O)c1-3.CN1CCc2cccc3c2[C@H]1Cc1ccc(O)c(O)c1-3.Cl.Cl.O [APOMORPHINE HYDROCHLORIDE] | Non-toxic

tested on: Felis catus; assay: Effect on 2 Hz stimulation of right cardioaccelerator nerve-induced positive chronotropic response in iv dosed cat assessed as concentration required for 50% inhibition of change in heart rate; assay type: functional; conditions: not given

Row | SMILES | Activity [µmol/kg]
22 | Br.CN1CCC[C@H]2c3cccc(O)c3CC[C@@H]21 (relative stereo) | >2.1
23 | Br.CN1CCC[C@@H]2c3ccc(O)c(O)c3CC[C@@H]21 (relative stereo) | 0.59
24 | Br.CN1CCC[C@H]2c3ccc(O)c(O)c3CC[C@@H]21 (relative stereo) | 0.0052

tested on: not listed separately; assay: In vivo antagonist activity at dopamine receptor in pigeon assessed as inhibition of apomorphine-induced pecking behavior administered intramuscularly for 15 mins prior to apomorphine-challenge measured after 1 hr relative to control; assay type: functional, Columbidae; conditions: not given; summary of the method: as §1

Row | SMILES | fold change (FC)
25 | Br.CN1CCC[C@@H]2c3ccc(O)cc3CC[C@@H]21 | 0.1
26 | COc1ccc2c(c1OC)CC[C@H]1[C@@H]2CCCN1C (relative stereo) | 1
27 | COc1ccc2c(c1OC)CC[C@H]1[C@H]2CCCN1C (relative stereo) | 0.11
28 | CN1CCC[C@@H]2c3ccccc3CC[C@@H]21 (relative stereo) | 0.61
29 | CN1CCC[C@H]2c3ccccc3CC[C@@H]21 (relative stereo) | 0.74
30 | Br.CN1CCC[C@@H]2c3cccc(O)c3CC[C@@H]21 (relative stereo) | 0.44
31 | Br.CN1CCC[C@H]2c3cccc(O)c3CC[C@@H]21 (relative stereo) | 0.76
32 | Br.CN1CCC[C@H]2c3ccc(O)cc3CC[C@@H]21 (relative stereo) | 0.18
33 | Br.CN1CCC[C@@H]2c3ccc(O)c(O)c3CC[C@@H]21 (relative stereo) | 0.2

tested on: Felis catus; assay: Effect on 2 Hz stimulation of right cardioaccelerator nerve-induced positive chronotropic response in cat assessed as potentiation of change in heart rate up to 3.3 umol/kg, iv; assay type: functional, organism-based; conditions: not given

Row | SMILES | Activity
34 | Br.CN1CCC[C@@H]2c3ccc(O)cc3CC[C@@H]21 | inactive
35 | Br.CN1CCC[C@H]2c3ccc(O)cc3CC[C@@H]21 (relative stereo) | inactive

tested on: Canis familiaris; assay: In vivo agonist activity at dopamine receptor in mongrel dog assessed as induction of emesis up to 5 mg/kg, sc after 1 hr; assay type: functional, organism-based; set-up: dose 5 mg/kg; conditions: Canis lupus familiaris; summary of the method: as §2

Row | SMILES | Activity
36 | Br.CN1CCC[C@@H]2c3ccc(O)cc3CC[C@@H]21 | inactive
37 | COc1ccc2c(c1OC)CC[C@H]1[C@@H]2CCCN1C (relative stereo) | inactive
38 | COc1ccc2c(c1OC)CC[C@H]1[C@H]2CCCN1C (relative stereo) | inactive
39 | CN1CCC[C@@H]2c3ccccc3CC[C@@H]21 (relative stereo) | inactive
40 | CN1CCC[C@H]2c3ccccc3CC[C@@H]21 (relative stereo) | inactive
41 | Br.CN1CCC[C@@H]2c3cccc(O)c3CC[C@@H]21 (relative stereo) | inactive
42 | Br.CN1CCC[C@H]2c3ccc(O)cc3CC[C@@H]21 (relative stereo) | inactive

tested on: Mus musculus; assay: Hypothermic activity in mouse assessed as decrease in rectal temperature at 10 mg/kg, sc measured every 15 mins; assay type: functional; conditions: route subcutaneous

Row | SMILES | T [°C]
43 | Br.CN1CCC[C@@H]2c3ccc(O)cc3CC[C@@H]21 | 2.3
44 | CN1CCC[C@@H]2c3ccccc3CC[C@@H]21 (relative stereo) | 1.6
45 | CN1CCC[C@H]2c3ccccc3CC[C@@H]21 (relative stereo) | 2.6
46 | Br.CN1CCC[C@@H]2c3cccc(O)c3CC[C@@H]21 (relative stereo) | 0
47 | Br.CN1CCC[C@H]2c3cccc(O)c3CC[C@@H]21 (relative stereo) | 1.4
48 | Br.CN1CCC[C@H]2c3ccc(O)cc3CC[C@@H]21 (relative stereo) | 2.4
49 | Br.CN1CCC[C@@H]2c3ccc(O)c(O)c3CC[C@@H]21 (relative stereo) | 1.6
50 | Br.CN1CCC[C@H]2c3ccc(O)c(O)c3CC[C@@H]21 (relative stereo) | 4.4
51 | CN1CCc2cccc3c2[C@H]1Cc1ccc(O)c(O)c1-3.CN1CCc2cccc3c2[C@H]1Cc1ccc(O)c(O)c1-3.Cl.Cl.O [APOMORPHINE HYDROCHLORIDE] | 3.6

tested on: Columbidae; assay: In vivo agonist activity at dopamine receptor in pigeon assessed as induction of pecking behavior administered intramuscularly after 1 hr; assay type: functional, organism-based; conditions: not given
Summary of the method: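 Pigeons were given compound intramuscularly, and pecking frequency was recorded for 1 h afterwards. Apomorphine hydrochloride served as reference standard.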

Row | SMILES | Activity
52 | CN1CCc2cccc3c2[C@H]1Cc1ccc(O)c(O)c1-3.CN1CCc2cccc3c2[C@H]1Cc1ccc(O)c(O)c1-3.Cl.Cl.O [APOMORPHINE HYDROCHLORIDE] | Active

species: Felis catus; assay: Effect on 2 Hz transmural stimulation of right atrium-induced positive chronotropic response in cat assessed as inhibition of change in heart rate; assay type: functional, Cardiac atrium; conditions: not given
Summary of the method: (§3)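 Isolated cat right atria in Feigan's solution under transmural field stimulation: 2 Hz, 5 ms pulses, maximal voltage, 10 s trains every 5 min, activating adrenergic terminals. After control heart-rate increases were established, compound was added to the bath and its effect was read 5 min later. Estimated ID50 or 50%-potentiation concentration in μM.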

Row | SMILES | ID50
53 | Br.CN1CCC[C@H]2c3cccc(O)c3CC[C@@H]21 (relative stereo) | 1 ×10⁻¹ microM
54 | Br.CN1CCC[C@@H]2c3ccc(O)c(O)c3CC[C@@H]21 (relative stereo) | 4.7 ×10⁻² microM
55 | Br.CN1CCC[C@H]2c3ccc(O)c(O)c3CC[C@@H]21 (relative stereo) | 3.2 ×10⁻³ microM

tested on: Felis catus; assay: Effect on 2 Hz stimulation of right cardioaccelerator nerve-induced positive chronotropic response in iv dosed cat assessed as concentration required for 50% potentiation of change in heart rate; assay type: functional; conditions: not given

Row | SMILES | Activity
56 | Br.CN1CCC[C@@H]2c3ccc(O)cc3CC[C@@H]21 | <=3.3 umol/Kg
57 | CN1CCC[C@@H]2c3ccccc3CC[C@@H]21 (relative stereo) | <=3.5 umol/Kg
58 | CN1CCC[C@H]2c3ccccc3CC[C@@H]21 (relative stereo) | <=3.5 umol/Kg
59 | Br.CN1CCC[C@@H]2c3cccc(O)c3CC[C@@H]21 (relative stereo) | >3.3 µmol/kg
60 | Br.CN1CCC[C@H]2c3ccc(O)cc3CC[C@@H]21 (relative stereo) | <=3.3 umol/Kg

tested on: Canis familiaris; assay: In vivo antagonist activity at dopamine receptor in sc dosed mongrel dog assessed as inhibition of apomorphine-induced emesis pretreated for 15 mins followed by apomorphine-challenge measured after 1 hr; assay type: functional; conditions: Canis lupus familiaris
Summary of the method: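 Dogs were given compound sc 15 min before sc apomorphine hydrochloride (100 μg/kg). Emesis frequency over 1 h was compared with the apomorphine control value in the same dogs.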

Row | SMILES | ED50 [µmol/kg]
61 | Br.CN1CCC[C@@H]2c3ccc(O)cc3CC[C@@H]21 | 10
62 | CN1CCC[C@@H]2c3ccccc3CC[C@@H]21 (relative stereo) | 8.8
63 | CN1CCC[C@H]2c3ccccc3CC[C@@H]21 (relative stereo) | 4.1
64 | Br.CN1CCC[C@@H]2c3cccc(O)c3CC[C@@H]21 (relative stereo) | 6
65 | Br.CN1CCC[C@H]2c3ccc(O)cc3CC[C@@H]21 (relative stereo) | 4.3

tested on: Felis catus; assay: Effect on 2 Hz stimulation of right cardioaccelerator nerve-induced positive chronotropic response in iv dosed cat assessed as inhibition of change in heart rate in presence of haloperidol; assay type: functional, organism-based; conditions: not given
Summary of the method: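 Cat right cardioaccelerator nerve preparation with 2 Hz stimulation and heart-rate response recorded. Haloperidol (100 μg/kg) was given iv before the iv test compound, then inhibition of the nerve-evoked heart-rate increase was assessed.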

Row | SMILES | inhibition
66 | Br.CN1CCC[C@H]2c3cccc(O)c3CC[C@@H]21 (relative stereo) | inactive
67 | Br.CN1CCC[C@@H]2c3ccc(O)c(O)c3CC[C@@H]21 (relative stereo) | inactive
68 | Br.CN1CCC[C@H]2c3ccc(O)c(O)c3CC[C@@H]21 (relative stereo) | inactive

tested on: Felis catus; assay: Effect on 2 Hz stimulation of right cardioaccelerator nerve-induced positive chronotropic response in cat assessed as potentiation of change in heart rate up to 3.5 umol/kg, iv; assay type: functional, organism-based; conditions: not given

Row | SMILES | Activity
69 | CN1CCC[C@@H]2c3ccccc3CC[C@@H]21 (relative stereo) | inactive
70 | CN1CCC[C@H]2c3ccccc3CC[C@@H]21 (relative stereo) | inactive

species: Felis catus; assay: Effect on 2 Hz transmural stimulation of right atrium-induced positive chronotropic response in cat assessed as concentration required for 50% potentiation of change in heart rate; assay type: functional, Cardiac atrium; conditions: not given; summary of the method: as §3

Row | SMILES | Activity [µM]
71 | Br.CN1CCC[C@@H]2c3ccc(O)cc3CC[C@@H]21 | 3.9
72 | CN1CCC[C@@H]2c3ccccc3CC[C@@H]21 (relative stereo) | 1.6
73 | CN1CCC[C@H]2c3ccccc3CC[C@@H]21 (relative stereo) | 7.8
74 | Br.CN1CCC[C@H]2c3ccc(O)cc3CC[C@@H]21 (relative stereo) | 12.7

From ChEMBL document CHEMBL3272132, “Centrally acting emetics. 10. Rigid dopamine congeners derived from octahydrobenzo[f]quinoline” (J Med Chem, 1976)
